HSV replic up: enhancers of HSV replication in host cells, fold increase, host cell viability; 0.005% of 220,000 active; HSV replication augmentation in cells; maximum fold increase; in the data active = maximum fold increase above about 1.5; tested in PC3 cells
ABCG2 block: ABCG2 efflux pump inhibitors, primary screen, multiplex with ABCB1, IgMXP3 cells, flow cytometry | JC-1 efflux | inhibition, % at 6.6 µM | Broad substrate specificity ATP-binding cassette transporter ABCG2 (Homo sapiens), Q9UNQ0 | 0.1% of 190,000 active;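 active = inhibition above 80%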;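 note: 0% = DMSO and 100% = nicardipine control wells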
Target sequence (Q9UNQ0 whole entry, looked up): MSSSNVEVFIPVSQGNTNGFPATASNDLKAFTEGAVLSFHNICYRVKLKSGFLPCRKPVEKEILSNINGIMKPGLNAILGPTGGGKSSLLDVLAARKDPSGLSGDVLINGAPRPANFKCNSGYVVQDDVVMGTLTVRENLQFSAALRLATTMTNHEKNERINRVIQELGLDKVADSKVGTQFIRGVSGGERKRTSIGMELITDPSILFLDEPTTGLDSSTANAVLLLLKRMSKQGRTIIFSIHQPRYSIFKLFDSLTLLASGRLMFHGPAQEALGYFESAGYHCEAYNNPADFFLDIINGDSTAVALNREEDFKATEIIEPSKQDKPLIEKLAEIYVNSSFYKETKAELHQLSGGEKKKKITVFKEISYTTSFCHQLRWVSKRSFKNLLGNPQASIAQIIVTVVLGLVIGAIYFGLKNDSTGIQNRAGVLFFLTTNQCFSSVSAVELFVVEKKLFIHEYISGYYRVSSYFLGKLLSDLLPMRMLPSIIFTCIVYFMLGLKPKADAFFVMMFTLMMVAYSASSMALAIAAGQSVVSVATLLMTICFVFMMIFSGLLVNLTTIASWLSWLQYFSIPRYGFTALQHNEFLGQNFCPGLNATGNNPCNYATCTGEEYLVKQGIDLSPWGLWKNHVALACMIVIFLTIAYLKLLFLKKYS
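Test system: IgMXP3 cells (ABCG2) mixed with DDAO far-red-labelled CCRF-Adr cells (ABCB1). Reagent: JC-1 transporter substrate. Compound dosing: single test compound dose, 6.6 µM final. Times: 10 min compound exposure, 25 °C. Detection: flow cytometry of retained JC-1 fluorescence. Read-out basis: efflux inhibition in percent versus controls. Controls: nicardipine and DMSO wells.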
PHOSPHO1 inh: PubChem AID 1565. Phosphoethanolamine/phosphocholine phosphatase (Homo sapiens), Q8TCT1. recombinant PHOSPHO1, absorbance phosphatase assay. inhibition, % at 13.3 µM. 1.1% of 290,000 active; in the data active = inhibition above about 60%
NCF1 inh: p47phox/p22phox peptide binding inhibitors, primary screen, biochemical, uHTS, NADPH oxidase regulatory subunit | fluorescence polarization, 2 h | inhibition, % at 24.7 µM | 0.53% of 220,000 active;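 active = inhibition above about 30%, limit read from the data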;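 note: 0% = p47phox with labelled peptide and 100% = labelled peptide alone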
PKD1 kinase inh: inhibitors of human PKD1 kinase, biochemical, fluorescence polarization; 0.056% of 200,000 active; inhibition, % (test concentration not listed); Serine/threonine-protein kinase D1 (Homo sapiens), Q15139; PKD1 kinase fluorescence polarization assay; in the data active = inhibition above about 50%
ABCB1 inh: ABCB1 efflux pump inhibitors, primary screen, cell-based, multiplex, flow cytometry, ABCG2 counter-screen. 0.067% of 190,000 active. inhibition, % at 6.6 µM. CCRF-Adr cells, JC-1 efflux. ATP-dependent translocase ABCB1 (Homo sapiens), P08183; in the data active = inhibition above about 40%;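 note: 0% = vehicle and 100% = reference inhibitor; higher value means more JC-1 retained so stronger ABCB1 efflux block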
Active calls of the source: *; i = inactive; ? = inconclusive; / = not tested or not shown. This is a sample that favours compounds with a hit; in the whole collection about 1.6% have one here.

SMILES | HSV replic up | ABCG2 block | PHOSPHO1 inh | NCF1 inh | PKD1 kinase inh | ABCB1 inh
CCN1CCN(c2ccc(NC(=O)CCc3c(C)nc4c(-c5ccc(F)cc5)c(C)nn4c3C)cc2)CC1 | i | 27.3 | -25.8 | 2.2 | 4.2 | 3.1
Cc1cc(-c2nnc(CCC(=O)N3CCN(Cc4cccnc4)CC3)o2)c(C)o1 | i | -1.4 | 44.9 | 133.4* | 2.2 | -0.2
O=C(O)C(Cc1c[nH]c2ccccc12)N1C(=O)C2C3c4ccccc4C(c4ccccc43)C2C1=O (stereo not drawn) | i | 1.0 | 41.2 | -11.8 | 3.1 | 0.2
CCN1N=C(c2cc(Cl)sc2Cl)CSC1=O | i | -0.6 | -8.1 | 13.8 | -7.4 | -0.3
O=C(CCNC(=O)c1ccccc1Cl)Nc1nc(-c2ccccc2Cl)cs1 | i | 8.8 | 2.3 | -18.1 | -4.6 | 2.8
Cn1cnnc1SCc1ccccc1 | / | 1.4 | 12.8 | 1.7 | -3.5 | 0.1
Cc1c(NC(=O)COC(=O)c2cc3c4ccccc4n(C)c3s2)c(=O)n(-c2ccccc2)n1C | i | -1.1 | 62.2* | -11.3 | -29.5 | 0.4
Cc1nc(NC(=O)c2c(-c3ccccc3)noc2C)sc1C(=O)N(C)C | / | / | 12.3 | / | / | /
COc1ccc(N2CCN(C(=O)CSc3ncccc3-c3nc4ccccc4[nH]3)CC2)cc1 | i | 0.2 | 93.8* | -46.4 | -15.4 | 0.1
CC1=NN(c2ccc(C(=O)O)c(N)c2)C(=O)C1 | i | -1.2 | 62.8* | -10.6 | 3.2 | -0.1
CC(=O)N1CCOc2ccc(S(=O)(=O)NCC3CCC(C(=O)Nc4ccc(C)cn4)CC3)cc21 (stereo not drawn) | / | / | 43.5 | / | / | /
CCOC(=O)C1=C(N)Oc2cc(O)ccc2C1c1ccc(Br)cc1 (stereo not drawn) | / | / | 13.5 | / | / | /
Fc1ccc(-n2c(-c3ccc4ccccc4n3)n[nH]c2=S)cc1Cl | i | -6.3 | -141.6 | -25.4 | -1.8 | -1.8
COC(=O)c1cc2n(n1)CCN(Cc1ccc(C)cc1)C2=O | i | 10.6 | 45.7 | -7.1 | -0.5 | 0.5
COc1cc(C(c2nnnn2C(C)(C)C)N2CCN(c3nc4ccccc4s3)CC2)ccc1O (stereo not drawn) | i | -2.9 | 61.0* | -0.7 | 0.6 | -0.6
COc1ccc(C(=O)Nc2ccc(C(=O)N3CCCCC3C)cc2)c(OC)c1OC (stereo not drawn) | / | / | 75.4* | / | / | /
Cc1ccsc1/C=C/C1=Cc2c(sc(NC(=O)CSc3n[nH]c(N)n3)c2C#N)C(C)(C)C1 | i | -1.8 | 80.4* | 20.6 | -2.4 | -0.8
COc1ccc(C)c2sc(=NC(=O)c3ccccc3)n(C)c12 | / | -1.8 | 14.1 | 44.6* | 7.5 | -2.2
CN(C)c1ccc(/C=C/C(=O)c2cc(Cl)ccc2O)cc1 | ? | / | 18.9 | 79.0* | / | /
O=C(Nc1ccn(Cc2ccccc2)n1)c1ccc2c(c1)OCO2 | i | 5.1 | 61.0* | 6.4 | -2.8 | -1.0
CCn1c(N)c(C(=O)NCc2cccnc2)sc1=S | i | 1.3 | 0.1 | -4.1 | 1.7 | 0.4
COc1ccc2c(CC(=O)Nc3ccc(OC)nc3)coc2c1 | i | 1.3 | 24.9 | 34.7* | 3.3 | 0.3
O=C(CSc1cccc[n+]1[O-])Nc1cc2c(cc1Cl)C(=O)c1ccccc1C2=O | i | 36.4 | 35.6 | 33.5* | -11.6 | 2.0
CCN(CC)S(=O)(=O)c1cccc(-c2nnc(SCCOc3ccccc3)o2)c1 | i | 3.5 | 0.7 | -0.8 | -1.0 | 0.8
Cc1cc(=O)[nH]c2ccc(S(=O)(=O)N3CCOCC3)cc12 | / | / | 72.8* | / | / | /
SMILES | HSV replic up | ABCG2 block | PHOSPHO1 inh | NCF1 inh | PKD1 kinase inh | ABCB1 inh
CCOC(=O)/C=c1\s/c(=C(\C#N)C(=O)NC)n(-c2ccccc2)c1=O | i | 47.3 | 11.0 | -21.3 | -1.4 | 0.5
CCn1c(SCC(=O)NC(=O)Nc2ccc3c(c2)OCCO3)nnc1-c1cccs1 | i | 2.8 | 65.3* | -2.7 | -7.5 | 0.5
COCCn1c(C)cc(C2=NNC(=Nc3ccccc3F)SC2)c1C | i | 0.4 | 88.1* | -21.2 | -1.4 | 0.1
Cc1cc(-c2nnc(-c3cccc(C(F)(F)F)c3)o2)no1 | i | / | 35.7 | -4.8 | / | /
COc1ccc(CNC(=O)COc2ccc(S(=O)(=O)N3CCCCC3)cc2)cc1 | / | / | 47.5 | / | / | /
CC(=O)c1cc(C#N)c(SCc2ccncc2)nc1C | i | 2.1 | 69.4* | 4.1 | 4.8 | 0.2
CCCC(C)C(=O)Nc1nc(C)c(-c2csc(Nc3ccccc3OC)n2)s1 (stereo not drawn) | i | -1.1 | 74.3* | -31.7 | -1.8 | -0.4
CCOC(=O)c1c(C)[nH]c(C)c1S(=O)(=O)NCc1ccccc1C | / | / | 37.5 | / | / | /
O=C(Nc1cc(C(F)(F)F)ccc1N1CCOCC1)C1Cc2ccccc2CN1C(=O)c1ccco1 (stereo not drawn) | i | 3.5 | 65.2* | -0.5 | 0.7 | 2.5
COc1ccc(NC(=O)CSc2nc3ccccc3nc2N2CCCC2)cc1 | / | / | 30.6 | / | / | /
Cc1ccccc1N(C)S(=O)(=O)c1nnc(NC(=O)c2ccccc2F)s1 | / | / | 64.0* | / | / | /
CCN1CCN(C(=S)c2ccc(Cl)c(Cl)c2)CC1 | i | 1.4 | 95.0* | -1.6 | 4.7 | 0.8
COc1ccc2oc(=O)c(C(=O)OCc3ccccc3)cc2c1 | / | / | 24.2 | / | / | /
O=C(c1ccc2snnc2c1)N1CCCCC1 | i | 0.5 | 1.5 | -8.4 | -9.6 | 0.2
C=CCn1c(-c2cc(Cl)ccc2OC)n[nH]c1=S | i | 1.7 | 92.3* | -4.6 | 0.0 | 0.3
O=C(CCNC(=O)C1CCN(S(=O)(=O)c2ccc(F)cc2)CC1)NCCc1cccc(F)c1 | / | / | 15.4 | / | / | /
O=C(N1CCCC1)N1CCN(S(=O)(=O)c2ccccc2)CC1 | / | / | 31.9 | / | / | /
CCn1c(C)c2c([n+]1CC)CC(C)(C)CC2=O | i | 1.0 | 91.0* | -9.3 | -3.2 | 0.3
S=c1[nH]nc(Cc2sc(-c3ccccc3)nc2-c2ccccc2)o1 | / | 8.4 | 89.9* | -12.2 | 9.6 | 0.5
O=C(O)C1SCCN1S(=O)(=O)c1ccc(N=NN2CCOCC2)cc1 (stereo not drawn) | i | -0.5 | -4.6 | 0.1 | -1.5 | -0.2
CN(C)c1ccc(CNS(=O)(=O)c2ccc3c(c2)C(C)(C)C(=O)N3C)cc1 | / | / | 30.6 | / | / | /
Cc1ncc([N+](=O)[O-])n1Cc1ccc(F)cc1 | i | 1.7 | 24.1 | -0.6 | 4.3 | 1.5
CC(=O)N1c2ccccc2C2(O)N=C(C)SC12 (stereo not drawn) | i | -3.4 | 71.9* | 20.0 | -1.1 | -0.8
CCCCn1c(N)c(N(Cc2ccccc2OC)C(=O)COc2ccc(F)cc2Cl)c(=O)[nH]c1=O | / | / | 11.1 | / | / | /
O=C(NCCCN1CCOCC1)C(=O)NCC1OCCCN1S(=O)(=O)c1cc(F)ccc1F (stereo not drawn) | / | / | 75.4* | / | / | /
CC(NC(=O)COC(=O)Cc1ccsc1)c1ccccc1 (stereo not drawn) | i | 0.0 | 7.3 | -0.2 | -1.8 | -0.1

Screening results (PubChem BioAssay)
